Measured values gathered from unrelated publications.
Protocols differ between the studies behind these lines.
PTPN12: Tyrosine-protein phosphatase non-receptor type 12 (PTPN12, Homo sapiens, UniProt Q05209)
TPR: Trypanothione reductase (TPR, Trypanosoma cruzi, UniProt P28593)
SLC6A2: Sodium-dependent noradrenaline transporter (SLC6A2, Homo sapiens, UniProt P23975)
NPSR1: Neuropeptide S receptor (NPSR1, Homo sapiens, UniProt Q6W5P4)
GRM3: Metabotropic glutamate receptor 3 (GRM3, Homo sapiens, UniProt Q14832)
Aldo-keto reductase family 1 member A1: Aldo-keto reductase family 1 member A1 (Rattus norvegicus, UniProt P51635)

SMILES | target | assay | setting | IC50 [µM]
CN1CCN(c2ccc(Nc3ncc4cc(C#N)c(=O)n(C5CCCC5)c4n3)cc2)CC1 | MAP kinase-interacting serine/threonine-protein kinase 2 (MKNK2, Homo sapiens, UniProt Q9HBH9) | enzyme activity, inhibitor | – | 4.41
O=C1c2ccccc2C(=O)c2c(O)c(O)cc(O)c21 | PTPN12 | enzyme activity, inhibitor | – | 5
ClCCOC(c1ccccc1)c1ccccc1 | TPR | enzyme activity, inhibitor, absorbance | – | 82.9
O=C(O)c1cc(O)c2c(c1)[C@H]([C@H]1c3cc(C(=O)O)cc(O)c3C(=O)c3c(O[C@@H]4O[C@H](CO)[C@@H](O)[C@H](O)[C@H]4O)cccc31)c1cccc(O[C@@H]3O[C@H](CO)[C@@H](O)[C@H](O)[C@H]3O)c1C2=O | PTPN12 | enzyme activity, inhibitor, fluorescence | – | 0.4
Clc1ccc(C(c2ccccc2)c2nnnn2CCCCN2CCC(Cc3ccc(Cl)c(Cl)c3)CC2)cc1 (stereo not shown) | SLC6A2 | transporter uptake, inhibitor | – | 0.78
COc1cccc(C2c3c(ncn(-c4cccc(C#N)c4)c3=N)Oc3ccc4ccccc4c32)c1 (stereo not shown) | NPSR1 | cAMP, antagonist, TR-FRET | – | 19.4
N=c1n(CCOc2ccccc2)c2ccccc2n1CCN1CCCCC1 | TPR | enzyme activity, inhibitor | – | ≤ 10
NC(=O)c1cccc(-c2cccc(OC(=O)NC3CCCCC3)c2)c1 | Cocaine esterase (CES2, Homo sapiens, UniProt O00748) | enzyme activity, inhibitor | – | 0.072
Clc1ccc(C(c2ccccc2)c2nnnn2CCCN2CCC(CCCc3ccccc3)CC2)cc1 (stereo not shown) | SLC6A2 | transporter uptake, inhibitor | – | 0.527
Nc1nccc2cc(CNC(=O)c3cnn(Cc4ccc(Cn5ccccc5=O)cc4)c3)ccc12 | Plasma kallikrein (KLKB1, Homo sapiens, UniProt P03952) | enzyme activity, inhibitor | with preincubation | 0.00059
COc1ccc(-c2cc(C(N)=O)ncc2OCc2ccc(OC)nc2)c(F)c1 | GRM3 | ion flux, antagonist | – | > 10
N=c1c2c(ncn1Cc1ccccc1)Oc1ccc3ccccc3c1C2c1ccccc1 (stereo not shown) | NPSR1 | cAMP, antagonist, TR-FRET | – | 3.07
COc1ccc(-c2cc(C(N)=O)ncc2OCc2cn(C)cn2)c(F)c1 | GRM3 | ion flux, antagonist | – | > 10
OC1c2ccccc2CCc2ccccc21 | TPR | enzyme activity, inhibitor, absorbance | – | > 100
Cc1ccc(C(O)Cn2c(=N)n(CCN3CCCCC3)c3ccccc32)cc1 (stereo not shown) | TPR | enzyme activity, inhibitor | – | ≤ 10
COc1cccc(C2c3c(ncn(-c4ccc(F)cc4)c3=N)Oc3ccc4ccccc4c32)c1 (stereo not shown) | NPSR1 | calcium signal, antagonist | – | 3.48
O=S1(=O)O[C@@H]2[C@H](O)[C@@H](O)[C@H](O)[C@@H](CO)[C@@H]2O1 | bglA (Thermotoga maritima, UniProt Q08638) | enzyme activity, inhibitor | pH 6.8, with preincubation | > 100
COc1ccc(/C=C2\SC(=Nc3nc4ccc(OC)cc4s3)NC2=O)cc1 | Aldo-keto reductase family 1 member A1 | enzyme activity, inhibitor, absorbance | pH 7.2 | 4.21
Fc1ccc(C(c2ccc(F)cc2)c2nnnn2CCCCN2CCN(Cc3ccccc3)CC2)cc1 | SLC6A2 | transporter uptake, inhibitor | – | 0.16
NCCCc1ccccc1 | TPR | enzyme activity, inhibitor, absorbance | – | > 100
N=c1c2c(ncn1-c1ccccc1)Oc1ccc3ccccc3c1C2c1ccc2c(c1)OCCO2 (stereo not shown) | NPSR1 | cAMP, antagonist, TR-FRET | – | 3.07
O=C(Oc1cc(O)cc2c1C[C@@H](OC(=O)c1cc(O)c(O)c(O)c1)[C@@H](c1cc(O)c(O)c(O)c1)O2)c1cc(O)c(O)c(O)c1 | PTPN12 | enzyme activity, inhibitor | – | 0.02

SMILES | target | assay | setting | IC50 [µM]
c1ccc(CCC2CCN(CCCCn3nnnc3C(c3ccccc3)c3ccccc3)CC2)cc1 | SLC6A2 | transporter uptake, inhibitor | – | 0.274
COc1ccc(-c2cc(C(N)=O)ncc2OCc2ccnc(OC)c2)c(F)c1 | GRM3 | ion flux, antagonist | – | > 10
COc1ccc2nc(/N=C3/NC(=O)C(=Cc4cc(OC)c(O)c(OC)c4)S3)sc2c1 | Aldo-keto reductase family 1 member A1 | enzyme activity, inhibitor, absorbance | pH 7.2 | 42.1
Cc1cnc(-c2ccc(-c3ccc(NC(=O)Nc4c(F)cc(F)cc4F)cc3F)c3c2C(=O)NC3)[nH]1 | Serine/threonine-protein kinase 10 (STK10, Homo sapiens, UniProt O94804) | enzyme activity, inhibitor | – | 0.0433
Fc1ccc(C(c2ccc(F)cc2)c2nnnn2CCCCN2CCC(Cc3ccc(Cl)c(Cl)c3)CC2)cc1 | SLC6A2 | transporter uptake, inhibitor | – | 0.521
O=P(O)(O)OC[C@H]1O[C@@](CO)(OP(=O)(O)O)[C@@H](O)[C@@H]1O | Fructose-1,6-bisphosphatase 1 (Mus musculus, UniProt Q9QXD6, G27P) | enzyme activity, inhibitor | – | 1.52
O=C1c2ccccc2-c2cccc3cccc1c23 | PTPN12 | enzyme activity, inhibitor | – | > 150
c1ccc(CCCN2CCNCC2)cc1 | TPR | enzyme activity, inhibitor, absorbance | – | 34.5
COc1ccc(C2c3c(ncn(CCCc4ccccc4)c3=N)Oc3ccc4ccccc4c32)cc1OC (stereo not shown) | NPSR1 | calcium signal, antagonist | – | > 30
COc1ccc(-c2nsc(NC(=O)[C@@H]3C[C@H]3C)c2C)cc1 | GRM3 | calcium signal, antagonist | – | > 12.5
Nc1c(Cl)cccc1C(=O)Nc1ccccc1C(=O)O | srtA (Staphylococcus aureus, UniProt Q2FV99) | enzyme activity, inhibitor | – | 59.7
N=c1n(CCN2CCCCC2)c2ccccc2n1CC(O)COc1ccccc1 (stereo not shown) | TPR | enzyme activity, inhibitor | – | ≤ 10
COc1ccc(-c2cc(C(N)=O)ncc2OCc2ccncc2)c(F)c1 | GRM3 | ion flux, antagonist | – | > 10
N=c1c2c(ncn1-c1ccccc1)Oc1ccc3ccccc3c1C2c1ccc2c(c1)CCO2 (stereo not shown) | NPSR1 | cAMP, antagonist, TR-FRET | – | 3.07
Clc1ccc(C(c2ccccc2)c2nnnn2CCCCN2CCN(CCCc3ccccc3)CC2)cc1 (stereo not shown) | SLC6A2 | transporter uptake, inhibitor | – | 0.745
CN1c2c(nc(N)[nH]c2=O)NC[C@@H]1CNc1ccc(C(=O)N[C@@H](CCC(=O)O)C(=O)O)cc1 | Folate receptor beta (FOLR2, Homo sapiens, UniProt P14207) | cell-free assay, ELISA | – | 0.196
COc1cccc(C2c3c(ncn(-c4ccccc4C)c3=N)Oc3ccc4ccccc4c32)c1 (stereo not shown) | NPSR1 | cAMP, antagonist, TR-FRET | – | 9.72
C1CNCCN1 | TPR | enzyme activity, inhibitor, absorbance | – | > 100
COc1ccc2c(Oc3ccc4c(C(=O)Nc5ccccc5N)cccc4c3)ccnc2c1 | Fibroblast growth factor receptor 1 (FGFR1, Homo sapiens, UniProt P11362) | enzyme activity, inhibitor | – | > 0.5
Cn1ccc(COc2cnc(C(N)=O)cc2-c2ccc(F)cc2)n1 | GRM3 | ion flux, antagonist | – | > 10
CCN(CC)CCOc1ccc2c(c1)C(=O)c1cc(OCCN(CC)CC)ccc1-2 | Cholinesterase (BCHE, Homo sapiens, UniProt P06276) | enzyme activity, inhibitor | – | > 50
